Data on 2 compounds can be found in ChEMBL document CHEMBL1154352, “Toll-like receptor 7 selective synthetic oligoribonucleotide agonists: synthesis and structure-activity relationship studies” (J Med Chem, 2009).

Structures are written as SMILES. Activity calls are given as the source filed them. The rule behind the calls is not given here.

Experiment [1] deals with T1, Toll-like receptor 7 (Homo sapiens) (UniProt Q9NYK1).
T1 sequence (whole entry): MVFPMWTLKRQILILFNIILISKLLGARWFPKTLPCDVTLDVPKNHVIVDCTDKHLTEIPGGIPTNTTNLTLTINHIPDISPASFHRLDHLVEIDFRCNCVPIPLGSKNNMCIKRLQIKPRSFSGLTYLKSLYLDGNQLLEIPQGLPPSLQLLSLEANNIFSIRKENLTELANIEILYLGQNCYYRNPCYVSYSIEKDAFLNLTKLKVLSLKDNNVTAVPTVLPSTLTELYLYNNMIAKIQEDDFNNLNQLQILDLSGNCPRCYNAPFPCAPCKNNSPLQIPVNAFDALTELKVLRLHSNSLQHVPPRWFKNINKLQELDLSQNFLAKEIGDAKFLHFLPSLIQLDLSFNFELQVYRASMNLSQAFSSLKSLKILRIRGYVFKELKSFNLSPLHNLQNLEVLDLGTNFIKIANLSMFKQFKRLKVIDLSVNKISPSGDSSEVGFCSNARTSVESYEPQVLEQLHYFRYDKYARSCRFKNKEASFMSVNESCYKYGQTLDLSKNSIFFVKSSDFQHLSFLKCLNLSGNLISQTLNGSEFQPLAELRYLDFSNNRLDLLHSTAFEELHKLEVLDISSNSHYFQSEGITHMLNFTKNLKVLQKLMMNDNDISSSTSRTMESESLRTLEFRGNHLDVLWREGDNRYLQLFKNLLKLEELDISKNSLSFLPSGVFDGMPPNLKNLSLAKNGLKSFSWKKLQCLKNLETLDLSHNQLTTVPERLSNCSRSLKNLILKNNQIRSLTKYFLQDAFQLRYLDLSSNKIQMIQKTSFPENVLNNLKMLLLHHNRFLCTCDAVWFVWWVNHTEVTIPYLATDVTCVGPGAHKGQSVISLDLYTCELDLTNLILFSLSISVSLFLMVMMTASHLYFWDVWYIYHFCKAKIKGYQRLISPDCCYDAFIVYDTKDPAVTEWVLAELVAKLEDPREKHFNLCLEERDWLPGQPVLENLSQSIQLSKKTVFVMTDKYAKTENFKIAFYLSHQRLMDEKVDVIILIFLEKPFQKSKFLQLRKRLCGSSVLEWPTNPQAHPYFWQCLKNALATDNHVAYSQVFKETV
In words: Activation of human TLR7 expressed in HEK293XL assessed as fold induction of NF-kappaB activity at 50 ug/ml after 18 hrs by reporter gene assay relative to control. Summed up: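 HEK293 cells stably expressing human TLR7 or TLR8, transiently transfected with SEAP reporter plasmid; medium replaced, SIMRA compounds added, 18 h incubation. Supernatant SEAP measured by QuantiBlue; expressed as fold increase in NF-κB activity over PBS control. Tabulated data at 50 μg/mL, representative of three independent experiments.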

The target of experiment [2] is T2, Toll-like receptor 9 (Mus musculus) (UniProt Q9EQU3).
T2 sequence (whole entry): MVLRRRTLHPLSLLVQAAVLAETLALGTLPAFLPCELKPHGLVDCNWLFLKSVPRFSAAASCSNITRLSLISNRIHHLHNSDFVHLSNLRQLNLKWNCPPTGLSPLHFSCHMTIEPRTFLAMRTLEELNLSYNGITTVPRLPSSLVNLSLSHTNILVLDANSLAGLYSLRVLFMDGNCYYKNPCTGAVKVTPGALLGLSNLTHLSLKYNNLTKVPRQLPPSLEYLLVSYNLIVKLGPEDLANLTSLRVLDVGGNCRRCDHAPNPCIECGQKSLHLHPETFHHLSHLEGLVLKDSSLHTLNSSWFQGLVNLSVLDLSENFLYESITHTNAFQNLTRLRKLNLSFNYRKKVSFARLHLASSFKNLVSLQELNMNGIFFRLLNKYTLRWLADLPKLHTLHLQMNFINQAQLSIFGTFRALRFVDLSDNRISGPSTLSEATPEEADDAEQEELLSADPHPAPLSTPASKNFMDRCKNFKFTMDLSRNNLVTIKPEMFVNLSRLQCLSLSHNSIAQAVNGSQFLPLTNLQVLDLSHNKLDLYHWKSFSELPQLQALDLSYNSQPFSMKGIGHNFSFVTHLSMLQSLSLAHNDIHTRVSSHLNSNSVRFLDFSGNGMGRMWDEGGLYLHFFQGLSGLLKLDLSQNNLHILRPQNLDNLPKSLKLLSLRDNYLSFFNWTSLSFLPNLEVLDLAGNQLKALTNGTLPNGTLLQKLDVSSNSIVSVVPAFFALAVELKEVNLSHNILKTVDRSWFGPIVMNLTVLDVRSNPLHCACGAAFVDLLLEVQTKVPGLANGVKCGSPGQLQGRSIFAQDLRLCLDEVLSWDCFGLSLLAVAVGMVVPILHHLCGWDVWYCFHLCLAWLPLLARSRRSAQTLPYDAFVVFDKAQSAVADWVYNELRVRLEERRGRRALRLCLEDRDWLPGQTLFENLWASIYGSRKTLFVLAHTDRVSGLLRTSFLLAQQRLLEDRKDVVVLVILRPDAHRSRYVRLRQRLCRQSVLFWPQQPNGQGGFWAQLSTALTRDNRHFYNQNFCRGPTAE
In words: Activation of mouse TLR9 expressed in HEK293 assessed as induction of NF-kappaB activity reporter gene assay. It counts as cell-based.

The test system of experiment [3] is Splenocyte. Nature of the experiment: Immunomodulatory activity in C57BL/6 mouse splenocytes bearing TLR7 receptor assessed as IL6 release at 100 ug/ml after 24 hrs by ELISA. Type of experiment: functional, cell-based. In outline: (§1)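 C57BL/6 splenocytes in RPMI 1640 with 10% FBS, penicillin/streptomycin, 2 mM L-glutamine, plated at 5 × 10^6 cells/mL; compounds in PBS added, 37 °C for 24 h. Supernatant IL-12 and IL-6 by ELISA; representative of three independent experiments.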
On the technique in general: In an ELISA, binding on a coated surface is turned into a signal by an enzyme label.

Experiment [4] deals with Splenocyte. Nature of the experiment: Immunomodulatory activity in C57BL/6 mouse splenocytes bearing TLR7 receptor assessed as IL12 release at 100 ug/ml after 24 hrs by ELISA. It counts as functional, cell-based. In outline: as §1
The test system of experiment [5] is PBMC. Nature of the experiment: Immunomodulatory activity in human PBMC assessed as induction of IL12 at 100 ug/ml after 24 hrs. It counts as functional, cell-based. Summed up:
(§2)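 Human PBMCs plated at 5 × 10^6 cells/mL; compounds dissolved in PBS added at various concentrations, 37 °C for 24 h. Supernatant cytokines/chemokines quantified with human Luminex multiplex kit.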

Experiment [6] deals with PBMC. Nature of the experiment: Immunomodulatory activity in human PBMC assessed as induction of TNFalpha at 100 ug/ml after 24 hrs. It counts as functional, cell-based. Summed up: as §2

For `Nc1ccn([C@@H]2O[C@H](COP(=O)(S)O[C@H]3[C@@H](O)[C@H](n4cnc5c(N)ncnc54)O[C@@H]3COP(=O)(S)O[C@H]3[C@@H](O)[C@H](n4ccc5c(=O)[nH]c(N)nc54)O[C@@H]3COP(=O)(S)O[C@H]3[C@@H](O)[C@H](n4ccc(=O)[nH]c4=O)O[C@@H]3COP(=O)(S)O[C@H]3[C@@H](O)[C@H](n4ccc5c(=O)[nH]c(N)nc54)O[C@@H]3COP(=O)(S)O[C@H]3[C@@H](O)[C@H](n4cnc5c(N)ncnc54)O[C@@H]3COP(=O)(S)O[C@H]3[C@@H](O)[C@H](n4cnc5c(N)ncnc54)O[C@@H]3CO)[C@@H](OP(=O)(S)OC[C@H]3O[C@@H](n4ccc5c(=O)[nH]c(N)nc54)[C@H](O)[C@@H]3OP(=O)(S)OC[C@H]3O[C@@H](n4cnc5c(N)ncnc54)[C@H](O)[C@@H]3OP(=O)(S)OC[C@H]3O[C@@H](n4ccc(=O)[nH]c4=O)[C@H](O)[C@@H]3OP(=O)(S)OC[C@H]3O[C@@H](n4ccc(=O)[nH]c4=O)[C@H](O)[C@@H]3OP(=O)(S)OCC(O)COP(=O)(S)O[C@H]3[C@@H](O)[C@H](n4ccc(=O)[nH]c4=O)O[C@@H]3COP(=O)(S)O[C@H]3[C@@H](O)[C@H](n4ccc(=O)[nH]c4=O)O[C@@H]3COP(=O)(S)O[C@H]3[C@@H](O)[C@H](n4cnc5c(N)ncnc54)O[C@@H]3COP(=O)(S)O[C@H]3[C@@H](O)[C@H](n4ccc5c(=O)[nH]c(N)nc54)O[C@@H]3COP(=O)(S)O[C@H]3[C@@H](O)[C@H](n4ccc(N)nc4=O)O[C@@H]3COP(=O)(S)O[C@H]3[C@@H](O)[C@H](n4cnc5c(N)ncnc54)O[C@@H]3COP(=O)(S)O[C@H]3[C@@H](O)[C@H](n4ccc5c(=O)[nH]c(N)nc54)O[C@@H]3COP(=O)(S)O[C@H]3[C@@H](O)[C@H](n4ccc(=O)[nH]c4=O)O[C@@H]3COP(=O)(S)O[C@H]3[C@@H](O)[C@H](n4ccc5c(=O)[nH]c(N)nc54)O[C@@H]3COP(=O)(S)O[C@H]3[C@@H](O)[C@H](n4cnc5c(N)ncnc54)O[C@@H]3COP(=O)(S)O[C@H]3[C@@H](O)[C@H](n4cnc5c(N)ncnc54)O[C@@H]3CO)[C@H]2O)c(=O)n1` (stereo not given in full), the fold change (FC) in experiment [1] is 17.5. For the same compound, the result in experiment [2] was inactive. For the same compound, the outcome in experiment [3] and in experiment [4] was Active. Moreover, the Activity in experiment [5] turned out to be 400 pg/mL; in experiment [6], 15.7 pg/mL.
For `Nc1ncnc2c1ncn2[C@@H]1O[C@H](CO)[C@@H](OP(=O)(S)OC[C@H]2O[C@@H](n3cnc4c(N)ncnc43)[C@H](O)[C@@H]2OP(=O)(S)OC[C@H]2O[C@@H](n3cnc4c(N)ncnc43)[C@H](O)[C@@H]2OP(=O)(S)OC[C@H]2O[C@@H](n3cnc4c(N)ncnc43)[C@H](O)[C@@H]2OP(=O)(S)OC[C@H]2O[C@@H](n3cnc4c(N)ncnc43)[C@H](O)[C@@H]2OP(=O)(S)OC[C@H]2O[C@@H](n3cnc4c(N)ncnc43)[C@H](O)[C@@H]2OP(=O)(S)OC[C@H]2O[C@@H](n3cnc4c(N)ncnc43)[C@H](O)[C@@H]2OP(=O)(S)OC[C@H]2O[C@@H](n3cnc4c(N)ncnc43)[C@H](O)[C@@H]2OP(=O)(S)OC[C@H]2O[C@@H](n3cnc4c(N)ncnc43)[C@H](O)[C@@H]2OP(=O)(S)OC[C@H]2O[C@@H](n3cnc4c(N)ncnc43)[C@H](O)[C@@H]2OP(=O)(S)OC[C@H]2O[C@@H](n3cnc4c(N)ncnc43)[C@H](O)[C@@H]2OP(=O)(S)OCC(O)COP(=O)(S)O[C@H]2[C@@H](O)[C@H](n3cnc4c(N)ncnc43)O[C@@H]2COP(=O)(S)O[C@H]2[C@@H](O)[C@H](n3cnc4c(N)ncnc43)O[C@@H]2COP(=O)(S)O[C@H]2[C@@H](O)[C@H](n3cnc4c(N)ncnc43)O[C@@H]2COP(=O)(S)O[C@H]2[C@@H](O)[C@H](n3cnc4c(N)ncnc43)O[C@@H]2COP(=O)(S)O[C@H]2[C@@H](O)[C@H](n3cnc4c(N)ncnc43)O[C@@H]2COP(=O)(S)O[C@H]2[C@@H](O)[C@H](n3cnc4c(N)ncnc43)O[C@@H]2COP(=O)(S)O[C@H]2[C@@H](O)[C@H](n3cnc4c(N)ncnc43)O[C@@H]2COP(=O)(S)O[C@H]2[C@@H](O)[C@H](n3cnc4c(N)ncnc43)O[C@@H]2COP(=O)(S)O[C@H]2[C@@H](O)[C@H](n3cnc4c(N)ncnc43)O[C@@H]2COP(=O)(S)O[C@H]2[C@@H](O)[C@H](n3cnc4c(N)ncnc43)O[C@@H]2COP(=O)(S)O[C@H]2[C@@H](O)[C@H](n3cnc4c(N)ncnc43)O[C@@H]2CO)[C@H]1O` (stereo not given in full), the fold change (FC) in experiment [1] is 0.3. For the same compound, the result in experiment [2] was inactive. In addition, the Activity in experiment [5] is 183 pg/mL; in experiment [6], 1.6 pg/mL.
